The text below walks through data of ChEMBL document CHEMBL2146434, “Synthesis and biological evaluation of new amino acid and dipeptide derivatives of neocryptolepine as anticancer agents” (J Med Chem, 2012).

Structures are written as SMILES.

The test system of one series is LoVo. In words: Cytotoxicity against human LoVo cells after 72 hrs by SRB assay. The class given is functional, cell-based. The method, boiled down:
(§1)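 IC50 is the compound concentration giving 50% inhibition of cell proliferation. It was determined on normal mouse BALB/3T3 fibroblasts and on human A549, MCF-7 and LoVo cancer lines, with doxorubicin hydrochloride and DiMIQ as reference compounds.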
For orientation: In SRB staining, fixed cells bind dye roughly in proportion to their protein.

A short description of series [1]: Octanol-water partition coefficient, log P of the compound at pH 2.2. The class given is physicochemical.
A short description of series [2]: Octanol-water partition coefficient, log P of the compound at pH 5. The class given is physicochemical.
Series [3] relates to Mus musculus. The series is described as follows: Toxicity in C57BL/6 mouse xenografted with mouse LLC cells assessed as body weight loss at 30 mg/kg/day, sc administered on day 9 to day 12 of tumor implantation. The class given is organism-based. Set-up: route subcutaneous. As to conditions: in vivo. In short, it runs like this: (§2)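 Mouse Lewis lung carcinoma (LLC) cells inoculated sc into mice. Daily dosing from day 9: 15 mg kg⁻¹ day⁻¹ through day 13 or 30 mg kg⁻¹ day⁻¹ through day 12; 25 or 50 mg kg⁻¹ day⁻¹ through day 13. Route is given as ip in tables and text but sc in figure legends. Body weight monitored for loss alongside tumor growth. Single 100 mg/kg cyclophosphamide dose as cytostatic control.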

The subject of series [4] is Mus musculus. In words: Toxicity in C57BL/6 mouse xenografted with mouse LLC cells assessed as body weight loss at 15 mg/kg/day, sc administered on day 9 to day 13 of tumor implantation. To be noted: in vivo. The class given is organism-based. Set-up: route subcutaneous. In short, it runs like this:
(§3)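 Body weight was tracked in C57BL/6 mice bearing subcutaneously inoculated LLC during therapy given daily from day 9 to day 13. A single 100 mg/kg dose of cyclophosphamide served as the cytostatic control group.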

The subject of series [5] is Mus musculus. The series is described as follows: Toxicity in C57BL/6 mouse xenografted with mouse LLC cells assessed as body weight loss at 30 mg/kg/day, ip administered on day 9 to day 12 of tumor implantation. The class given is organism-based. Also noted: route intraperitoneal. To be noted: in vivo. In short, it runs like this:
as §2

The next series relates to KB. In words: Cytotoxicity against human KB cells after 72 hrs by SRB assay. Format: functional, cell-based.
In another series the test system is A549. In words: Cytotoxicity against human A549 cells after 72 hrs by SRB assay. Format: functional, cell-based. As to conditions: A549, 72 h. In short, it runs like this:
as §1

For another series, the system named is MCF7. In words: Cytotoxicity against human MCF7 cells after 72 hrs by SRB assay. The class given is functional, cell-based. To be noted: MCF7, 72 h. In short, it runs like this: as §1
The test system of series [6] is Lewis lung carcinoma cell line. The series is described as follows: Antineoplastic activity against mouse LLC cells xenografted in C57BL/6 mouse assessed as tumor growth inhibition at 25 mg/kg/day, ip administered on day 10 to day 14 of tumor implantation measured on day 12. The class given is functional. As to conditions: route intraperitoneal, read-out: TGI. In short, it runs like this: (§4)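 Mice bore Lewis lung carcinoma (LLC) inoculated subcutaneously and received test agents intraperitoneally at 15–50 mg kg⁻¹ day⁻¹ from day 9 or day 10. A single 100 mg/kg cyclophosphamide dose was the cytostatic control. Tumor growth was followed as the group median, and TGI% was calculated from medians versus untreated controls. Significance was tested by nonparametric Kruskal–Wallis multiple comparison, p < 0.05.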

Series [7] has as its system Lewis lung carcinoma cell line. The series is described as follows: Antineoplastic activity against mouse LLC cells xenografted in C57BL/6 mouse assessed as tumor growth inhibition at 25 mg/kg/day, ip administered on day 10 to day 14 of tumor implantation measured on day 14. The class given is functional. As to conditions: route intraperitoneal, read-out: TGI. In short, it runs like this:
as §4

The subject of series [8] is Lewis lung carcinoma cell line. The series is described as follows: Antineoplastic activity against mouse LLC cells xenografted in C57BL/6 mouse assessed as tumor growth inhibition at 25 mg/kg/day, ip administered on day 10 to day 14 of tumor implantation measured on day 17. Format: functional. To be noted: route intraperitoneal, read-out: TGI. In short, it runs like this: as §4

For series [9], the system named is Lewis lung carcinoma cell line. In words: Antineoplastic activity against mouse LLC cells xenografted in C57BL/6 mouse assessed as tumor growth inhibition at 25 mg/kg/day, ip administered on day 10 to day 14 of tumor implantation measured on day 19. Format: functional. To be noted: route intraperitoneal, read-out: TGI. The method, boiled down: as §4
The test system of series [10] is Lewis lung carcinoma cell line. The series is described as follows: Antineoplastic activity against mouse LLC cells xenografted in C57BL/6 mouse assessed as tumor growth inhibition at 25 mg/kg/day, ip administered on day 10 to day 14 of tumor implantation measured on day 21. Format: functional. To be noted: route intraperitoneal, read-out: TGI. In short, it runs like this:
as §4

The test system of series [11] is Lewis lung carcinoma cell line. The series is described as follows: Antineoplastic activity against mouse LLC cells xenografted in C57BL/6 mouse assessed as tumor growth inhibition at 25 mg/kg/day, ip administered on day 10 to day 14 of tumor implantation measured on day 24. The class given is functional. As to conditions: route intraperitoneal, read-out: TGI. The method, boiled down:
as §4

Series [12] deals with Lewis lung carcinoma cell line. The series is described as follows: Antineoplastic activity against mouse LLC cells xenografted in C57BL/6 mouse assessed as tumor growth inhibition at 50 mg/kg/day, ip administered on day 10 to day 14 of tumor implantation measured on day 12. As to conditions: route intraperitoneal, read-out: TGI. The class given is functional. In short, it runs like this:
as §4

The test system of series [13] is Lewis lung carcinoma cell line. In words: Antineoplastic activity against mouse LLC cells xenografted in C57BL/6 mouse assessed as tumor growth inhibition at 50 mg/kg/day, ip administered on day 10 to day 14 of tumor implantation measured on day 14. The class given is functional. As to conditions: route intraperitoneal, read-out: TGI. The method, boiled down: as §4

In series [14] the test system is Lewis lung carcinoma cell line. In words: Antineoplastic activity against mouse LLC cells xenografted in C57BL/6 mouse assessed as tumor growth inhibition at 50 mg/kg/day, ip administered on day 10 to day 14 of tumor implantation measured on day 17. As to conditions: route intraperitoneal, read-out: TGI. Format: functional. In short, it runs like this: as §4
Series [15] relates to Lewis lung carcinoma cell line. In words: Antineoplastic activity against mouse LLC cells xenografted in C57BL/6 mouse assessed as tumor growth inhibition at 50 mg/kg/day, ip administered on day 10 to day 14 of tumor implantation measured on day 19. Format: functional. As to conditions: route intraperitoneal, read-out: TGI. The method, boiled down: as §4
Series [16] deals with Lewis lung carcinoma cell line. In words: Antineoplastic activity against mouse LLC cells xenografted in C57BL/6 mouse assessed as tumor growth inhibition at 50 mg/kg/day, ip administered on day 10 to day 14 of tumor implantation measured on day 21. The class given is functional. To be noted: route intraperitoneal, read-out: TGI. The method, boiled down:
as §4

Series [17] deals with Lewis lung carcinoma cell line. In words: Antineoplastic activity against mouse LLC cells xenografted in C57BL/6 mouse assessed as tumor growth inhibition at 50 mg/kg/day, ip administered on day 10 to day 14 of tumor implantation measured on day 24. The class given is functional. As to conditions: route intraperitoneal, read-out: TGI. The method, boiled down:
as §4

Series [18] concerns Mus musculus. The series is described as follows: Toxicity in C57BL/6 mouse xenografted with mouse LLC cells assessed as body weight loss at 15 mg/kg/day, ip administered on day 9 to day 13 of tumor implantation. Also noted: route intraperitoneal. The class given is organism-based. To be noted: in vivo. The method, boiled down: as §3
In series [19] the test system is Mus musculus. The series is described as follows: Toxicity in C57BL/6 mouse xenografted with mouse LLC cells assessed as body weight loss at 25 mg/kg/day, sc administered on day 9 to day 13 of tumor implantation. The class given is organism-based. Also noted: route subcutaneous. To be noted: in vivo. The method, boiled down:
as §3

Series [20] deals with Mus musculus. In words: Toxicity in C57BL/6 mouse xenografted with mouse LLC cells assessed as body weight loss at 50 mg/kg/day, sc administered on day 9 to day 13 of tumor implantation. The class given is organism-based. Also noted: route subcutaneous. As to conditions: in vivo. In short, it runs like this: as §2
The nature of series [21]: Dissociation constant, pKa of the compound in PBS buffer at 5 uM at pH 2 to 10 by UV-spectrophotometric analysis. The class given is physicochemical. The method, boiled down: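 UV spectrophotometric titration at a final compound concentration of 5 μM. At this concentration the absorbance–concentration relationship stayed linear. pKa was read from spectral changes across pH.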

The nature of series [22]: Octanol-water partition coefficient, log P of the compound in citric buffer at pH 2.5 by spectrophotometric analysis. The class given is physicochemical. The method, boiled down: (§5)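 Octanol–water partitioning, with log P defined as log(C_octanol/C_water). Compound in the aqueous phase was measured spectrophotometrically, and octanol content was obtained by subtracting the supernatant concentration from the total. Values are the mean of two independent experiments, each run in triplicate.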

A short description of series [23]: Octanol-water partition coefficient, log P of the compound in PBS buffer at pH 7.4 by spectrophotometric analysis. The class given is physicochemical. The method, boiled down: as §5
Series [24] is described as follows: Toxicity in human erythrocytes assessed as hemolysis at 0.3 mM after 30 mins by spectrophotometric analysis. The class given is cell-based, Erythrocyte. To be noted: read-out: Activity. In short, it runs like this:
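Human erythrocyte suspension under isotonic conditions (pH 7.4, hematocrit 50%). Compound added across a concentration series and incubated 30 min at 37 °C before hemolysis was scored. Mean ± SD of three individual determinations. Statistics by Mann–Whitney U test, p < 0.05.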

Series [25] can be described thus: Solubility of the compound in water. Format: physicochemical. To be noted: buffer.
The test system of series [26] is Mus musculus. The series is described as follows: Toxicity in C57BL/6 mouse xenografted with mouse LLC cells at 25 to 50 mg/kg/day, ip administered on day 9 to day 13 of tumor implantation. Also noted: route intraperitoneal. The class given is organism-based. As to conditions: in vivo. In short, it runs like this: as §2

As a reminder, the IC50 is the midpoint of a concentration-inhibition curve. A high value points to weaker potency. By logP is commonly meant the decadic logarithm of the partition coefficient of the neutral form, usually between octanol and water. Read a high logP as higher lipophilicity. For the compound `Cc1c2c3ccccc3nc-2n(C)c2ccccc12`, in the series on LoVo, the IC50 was 0.2 µM. The logP in series [1] is listed as -1; in [2], 2.

As usually defined, the pKa is the negative logarithm of the acid dissociation constant. The low end stands for a group that gives up its proton readily, the high end for a group that holds its proton tightly. The logD is the decadic logarithm of the distribution of all forms, ionised or not, between an organic phase and buffer at a given pH. Turning to `Cc1c2c3cc(NC(=O)CNC(=O)[C@@H]4CCCN4)ccc3nc-2n(C)c2ccccc12.Cl.Cl`, the Activity result with Mus musculus [3], in the series with Mus musculus [4], with Mus musculus [5], in the series with Mus musculus [18], in the series with Mus musculus [19] and with Mus musculus [20] was “<= 15%” throughout. In the series on Mus musculus [26], the Activity entry is on record as “Non-toxic”. Further, the IC50 in the series on KB is 3.73 µM; in the series on A549, 1.15 µM; in the series with MCF7, 1.43 µM; in the series on LoVo, 0.98 µM. Also, the inhibition in vivo at 25 mg/kg/day was found to be 12.9% in [6]; 11.6% in series [7]; 0% in series [8]; 3.1% in series [9]; 0% in series [10]; 0% in [11]. Also, the inhibition in vivo at 50 mg/kg/day in series [12] was 16.3%; in series [13] it was 36.5%; in series [14] it was 18.5%; in series [15], 33.1%; in [16], 32.5%; in series [17] it was 8.19%. The pKa at 5 µM in series [21] came to 7.3. The logP in series [22] was -1.9. Besides, the logD in [23] is -0.1. The hemolysis at 0.5 h, 300 µM in series [24] was determined as 9.97%. The solubility entry in [25] is “soluble”.
